This passage reports Activity, IC50 and solubility results from ChEMBL document CHEMBL4622843, “Synthesis, state-of-the-art NMR-binding and molecular modeling study of new benzimidazole core derivatives as Pin1 inhibitors: Targeting breast cancer” (Bioorg Med Chem, 2020).

The source made the active and inactive calls. The rule behind the calls is not given here.

Sequence of Peptidyl-prolyl cis-trans isomerase NIMA-interacting 1 (Homo sapiens) (Q13526 whole entry): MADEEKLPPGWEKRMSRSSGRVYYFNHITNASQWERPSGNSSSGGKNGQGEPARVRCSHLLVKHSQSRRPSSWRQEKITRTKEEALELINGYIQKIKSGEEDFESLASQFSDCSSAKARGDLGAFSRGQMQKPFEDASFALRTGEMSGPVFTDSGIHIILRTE

One data set has as its system MCF7. Kind of data set: Induction of apoptosis in human MCF7 cells assessed as early apoptotic cells at 10 mg/ml after 24 hrs by AnnexinV-FITC/propidium iodide staining based flow cytometry analysis (reference value: 0.41%).
Conditions: not given
The class given is functional.
On to `CCOc1ccccc1N1CCN(C(=S)SCc2nc3cc(C)c(C)cc3[nH]2)CC1`, for which the Activity came out at 7.36%.

For another data set, the system named is MCF7. The experiment in a line: Induction of apoptosis in human MCF7 cells assessed as late apoptotic cells at 10 mg/ml after 24 hrs by AnnexinV-FITC/propidium iodide staining based flow cytometry analysis (reference value: 0.19%). The class given is functional.
Conditions: not given
A general note: A flow cytometer gives signals particle by particle.
In the case of `CCOc1ccccc1N1CCN(C(=S)SCc2nc3cc(C)c(C)cc3[nH]2)CC1`, the Activity is 17.01%.

A further data set has as its system MCF7. Kind of data set: Induction of apoptosis in human MCF7 cells assessed as necrotic cells at 10 mg/ml after 24 hrs by AnnexinV-FITC/propidium iodide staining based flow cytometry analysis (reference value: 0.44%). It counts as functional.
Conditions: not given
On to `CCOc1ccccc1N1CCN(C(=S)SCc2nc3cc(C)c(C)cc3[nH]2)CC1`, for which the Activity stood at 2.91%.

Another data set has as its system MCF7. The experiment in a line: Cytotoxicity against human MCF7 cells assessed as reduction in cell viability after 24 hrs by MTT assay. The class given is functional, cell-based. The conditions noted are these: MCF7, 24 h. Background: Formazan colour is commonly taken as a measure of viable cells.
For `CCOc1ccccc1N1CCN(C(=S)SCc2nc3cc(Cl)c(Cl)cc3[nH]2)CC1`, the IC50 was determined as 16.2 µM.

As for `CN1CCN(CCCSc2nc3cc(Cl)ccc3[nH]2)CC1`, the half-maximal inhibitory concentration (IC50) stood at 13.9 µM.

Regarding `COc1ccc(N2CCN(C(=S)SCc3nc4cc(C)c(C)cc4[nH]3)CC2)cc1`, the IC50 was 46 µM.

As to `c1ccc2[nH]c(SCCCN3CCNCC3)nc2c1`, the half-inhibitory concentration (IC50) was determined as 91.7 µM.

For `Clc1cccc(N2CCN(CCCSc3nc4cc(Cl)ccc4[nH]3)CC2)c1`, the IC50 amounted to 61.4 µM.

For the compound `COc1ccc(N2CCN(CCCSc3nc4ccccc4[nH]3)CC2)cc1`, the IC50 came out at 6.84 µM.

`Cc1cc2nc(CSC(=S)N3CCCCC3)[nH]c2cc1C`: the IC50 was 9.55 µM.

With `COc1ccc(N2CCN(CCCSc3nc4cc(Cl)ccc4[nH]3)CC2)cc1`, the IC50 was 38.5 µM.

Consider `c1ccc2[nH]c(SCCCN3CCOCC3)nc2c1`, for which the half-inhibitory concentration (IC50) is 82.9 µM.

`CN1CCN(CCCSc2nc3ccccc3[nH]2)CC1`: the concentration for half-maximal inhibition (IC50) came out at 77.9 µM.

Take `CCN(CC)C(=S)SCc1nc2cc(Cl)c(Cl)cc2[nH]1`: the IC50 turned out to be 12.6 µM.

`CN1CCN(C(=S)SCc2nc3cc(Cl)c(Cl)cc3[nH]2)CC1`: the concentration for half-maximal inhibition (IC50) was 30.5 µM.

On to `CCOc1ccccc1N1CCN(CCCSc2nc3ccccc3[nH]2)CC1`, for which the IC50 was 32.7 µM.

Turning to `Clc1cccc(N2CCN(CCCSc3nc4ccccc4[nH]3)CC2)c1`, the half-inhibitory concentration (IC50) turned out to be 54.6 µM.

With `ClCCCSc1nc2cc(Cl)ccc2[nH]1`, the IC50 is 24.1 µM.

With `CCOc1ccccc1N1CCN(CCCSc2nc3cc(Cl)ccc3[nH]2)CC1`, the IC50 turned out to be 27.7 µM.

As for `CCOc1ccccc1N1CCN(C(=S)SCc2nc3cc(C)c(C)cc3[nH]2)CC1`, the IC50 worked out at 5.58 µM.

As for `S=C(SCc1nc2cc(Cl)c(Cl)cc2[nH]1)N1CCOCC1`, the IC50 worked out at 5.7 µM.

In the case of `COc1ccc(N2CCN(C(=S)SCc3nc4cc(Cl)c(Cl)cc4[nH]3)CC2)cc1`, the 50% inhibitory concentration (IC50) came out at 19.9 µM.

In the case of `S=C(SCc1nc2cc(Cl)c(Cl)cc2[nH]1)N1CCCCC1`, the IC50 was determined as 42.8 µM.

A further data set deals with MCF7. Kind of data set: Cell cycle arrest in human MCF7 cells assessed as accumulation at G0/G1 phase at 10 mg/ml after 24 hrs by Annexin V-FITC/propidium iodide staining based flow cytometry (reference value: 56.38%).
Conditions: not given
The class given is functional.
In the case of `CCOc1ccccc1N1CCN(C(=S)SCc2nc3cc(C)c(C)cc3[nH]2)CC1`, the Activity came to 39.72%.

Another data set concerns MCF7. The experiment in a line: Cell cycle arrest in human MCF7 cells assessed as accumulation at S phase at 10 mg/ml after 24 hrs by Annexin V-FITC/propidium iodide staining based flow cytometry (reference value: 38.15%). It counts as functional.
Conditions: not given
For `CCOc1ccccc1N1CCN(C(=S)SCc2nc3cc(C)c(C)cc3[nH]2)CC1`, the Activity was 32.42%.

Another data set relates to MCF7. Kind of data set: Cell cycle arrest in human MCF7 cells assessed as accumulation at G2/M phase at 10 mg/ml after 24 hrs by Annexin V-FITC/propidium iodide staining based flow cytometry (reference value: 5.47%).
Conditions: not given
The class given is functional.
For the compound `CCOc1ccccc1N1CCN(C(=S)SCc2nc3cc(C)c(C)cc3[nH]2)CC1`, the Activity is on record as 27.86%.

For another data set, the system named is MCF7. Kind of data set: Cell cycle arrest in human MCF7 cells assessed as accumulation at PreG1 phase at 10 mg/ml after 24 hrs by Annexin V-FITC/propidium iodide staining based flow cytometry (reference value: 1.04%).
Conditions: not given
The class given is functional.
For `CCOc1ccccc1N1CCN(C(=S)SCc2nc3cc(C)c(C)cc3[nH]2)CC1`, the Activity came out at 27.28%.

The next data set concerns the target Peptidyl-prolyl cis-trans isomerase NIMA-interacting 1 (Homo sapiens) (UniProt Q13526). Kind of data set: Binding affinity to recombinant human 15N-labelled N-terminal 6His-tagged Pin1 expressed in Escherichia coli BL21 (DE3) cells at 1:10 ratio of protein to compound by 2D 15N-1H HSQC NMR spectroscopy.
Conditions: not given
The procedure, abridged: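 Pin1 and compound at a 1:10 protein:compound ratio, compound partially dissolved in 95% buffer/5% DMSO. A reference HSQC spectrum was recorded with DMSO only and compared with ligand-containing spectra.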
Consider `COc1ccc(N2CCN(CCCSc3nc4ccccc4[nH]3)CC2)cc1`, for which the outcome was Active.

As for `Cc1cc2nc(CSC(=S)N3CCCCC3)[nH]c2cc1C`, the result was Active.

`S=C(SCc1nc2cc(Cl)c(Cl)cc2[nH]1)N1CCOCC1`: the outcome was Active.

Test system in another data set: not listed separately
The experiment in a line: Solubility of the compound in 95% PBS buffer/5% DMSO. The class given is physicochemical.
Conditions: not given
On to `COc1ccc(N2CCN(CCCSc3nc4ccccc4[nH]3)CC2)cc1`, for which the solubility result was “Soluble”.

On to `Cc1cc2nc(CSC(=S)N3CCCCC3)[nH]c2cc1C`, for which the solubility entry is recorded as “Soluble”.

On to `S=C(SCc1nc2cc(Cl)c(Cl)cc2[nH]1)N1CCOCC1`, for which the solubility result was “Soluble”.

The IC50 is the concentration needed to halve the response being measured.
